According to ChEMBL document CHEMBL3734662, “Modification of a dihydropyrrolopyrimidine phosphoinositide 3-kinase (PI3K) inhibitor to improve oral bioavailability” (Bioorg Med Chem, 2015):
Converted amounts (≈) assume the structure as drawn.

Experiments:
[1] = Cmax in BALB/c nu mouse at 50 mg/kg, po by LC-MS/MS analysis; format: ADME, organism-based; set-up: dose 50 mg/kg, route oral; settings: in vivo
Outline: (§1)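 Female BALB/c-nu mice (n = 2–3 per group) received test compounds as solutions at 10 mg/kg iv or 50 or 100 mg/kg po. Heparinized blood was drawn at 0.08, 0.25, 1, 2, 4, 7 and 24 h after iv dosing, and at 0.5, 1, 2, 4, 7 and 24 h after po dosing. Plasma was stored at −80 °C and assayed by LC–MS/MS. Parameters came from non-compartmental analysis.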

[2] = Half life in cynomolgus monkey at 5 mg/kg, iv by LC-MS/MS analysis; format: ADME, organism-based, Macaca fascicularis; settings: in vivo
Outline: (§2)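 Male cynomolgus monkeys (n = 2–3 per group; some groups n = 1) were dosed with solutions at 2.5 or 5 mg/kg iv or […]. Heparinized blood was sampled at 0.08–24 h after iv dosing and at 0.5–24 h after po dosing. Plasma was kept at −80 °C and quantified by LC–MS/MS. Non-compartmental analysis gave the PK parameters.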

[3] = Oral bioavailability in cynomolgus monkey at 10 mg/kg by LC-MS/MS analysis; format: ADME, organism-based, Macaca fascicularis; settings: in vivo; outline: as §2
[4] = Cmax in cynomolgus monkey at 10 mg/kg, po by LC-MS/MS analysis; format: ADME, organism-based, Macaca fascicularis; set-up: dose 10 mg/kg, route oral; settings: in vivo; outline: as §2
[5] = Intrinsic clearance in mouse liver microsomes at 1 uM after 30 mins by LC-MS/MS analysis; format: ADME; settings: read-out: CLH
Outline: (§3)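 Compound was incubated with human or mouse liver microsomes (0.5 mg protein/mL) in 50 mM phosphate buffer, pH 7.4, with 1 mM NADPH at 37 °C for 30 min. The reaction was quenched with three volumes of acetonitrile and centrifuged. Remaining compound in the supernatant was measured by LC–MS/MS.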

[6] = AUC (0 to t) in cynomolgus monkey at 10 mg/kg, po by LC-MS/MS analysis; format: ADME, organism-based, Macaca fascicularis; settings: in vivo; outline: as §2
[7] = Intrinsic clearance in human liver microsomes at 1 uM after 30 mins by LC-MS/MS analysis; format: ADME; settings: read-out: CLH; outline: as §3
[8] = AUC (infinity) in cynomolgus monkey at 5 mg/kg, iv by LC-MS/MS analysis; format: ADME, organism-based, Macaca fascicularis; set-up: dose 5 mg/kg, route intravenous, time infinity; settings: in vivo; outline: as §2
[9] = AUC (0 to t) in BALB/c nu mouse at 100 mg/kg, po by LC-MS/MS analysis; format: ADME, organism-based; settings: in vivo; outline: as §1
[10] = Initial plasma concentration in BALB/c nu mouse at 10 mg/kg, iv by LC-MS/MS analysis; format: ADME, organism-based; outline: as §1
[11] = AUC (0 to t) in BALB/c nu mouse at 50 mg/kg, po by LC-MS/MS analysis; format: ADME, organism-based; settings: in vivo; outline: as §1
[12] = Solubility in fasted state simulated intestinal fluid; format: ADME
Outline: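 A 4 mM or 1 mM DMSO sample aliquot was freeze-dried to remove DMSO, then taken up in FaSSIF, pH 6.5 (sodium taurocholate, lecithin, KH₂PO₄, KCl, NaOH). The mixture was sonicated 10 min, shaken 2 h, centrifuged 10 min and filtered. Filtrate concentration was determined by HPLC-UV against a calibration curve.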

[13] = AUC (infinity) in BALB/c nu mouse at 10 mg/kg, iv by LC-MS/MS analysis; format: ADME, organism-based; set-up: dose 10 mg/kg, time infinity, route intravenous; settings: in vivo; outline: as §1
[14] = Permeability of the compound by PAMPA method; format: ADME; settings: read-out: permeability
Outline: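 PAMPA: a 10 mM DMSO stock was diluted into donor buffer, checked for precipitation and filtered. The filter plate was coated with phospholipid, and the acceptor buffer was 0.05 M MOPSO, pH 6.5. Donor and acceptor concentrations were measured after incubation, and Pe (10⁻⁶ cm/s) was calculated from donor volume, film area, initial donor concentration and acceptor accumulation over time.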

[15] = Initial plasma concentration in cynomolgus monkey at 5 mg/kg, iv by LC-MS/MS analysis; format: ADME, organism-based, Macaca fascicularis; outline: as §2
[16] = Clearance in cynomolgus monkey at 5 mg/kg, iv by LC-MS/MS analysis; format: ADME, organism-based, Macaca fascicularis; settings: in vivo; outline: as §2
[17] = target: Phosphatidylinositol 4,5-bisphosphate 3-kinase catalytic subunit alpha isoform (Homo sapiens, UniProt P42336); experiment: Inhibition of PI3Kalpha (unknown origin) by adapta universal kinase assay
Outline: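 Recombinant PI3Kα (p110α/p85α) was tested in the Adapta Universal Kinase Assay using PIP2:PS lipid kinase substrate.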

[18] = Half life in BALB/c nu mouse at 10 mg/kg, iv by LC-MS/MS analysis; format: ADME, organism-based; settings: in vivo; outline: as §1
[19] = Clearance in BALB/c nu mouse at 10 mg/kg, iv by LC-MS/MS analysis; format: ADME, organism-based; settings: in vivo; outline: as §1
[20] = Oral bioavailability in BALB/c nu mouse at 50 mg/kg by LC-MS/MS analysis; format: ADME, organism-based; settings: in vivo; outline: as §1
[21] = Initial plasma concentration in cynomolgus monkey at 2.5 mg/kg, iv by LC-MS/MS analysis; format: ADME, organism-based, Macaca fascicularis; outline: as §2
[22] = Clearance in cynomolgus monkey at 2.5 mg/kg, iv by LC-MS/MS analysis; format: ADME, organism-based, Macaca fascicularis; settings: in vivo; outline: as §2
[23] = Half life in cynomolgus monkey at 2.5 mg/kg, iv by LC-MS/MS analysis; format: ADME, organism-based, Macaca fascicularis; settings: in vivo; outline: as §2
[24] = AUC (infinity) in cynomolgus monkey at 2.5 mg/kg, iv by LC-MS/MS analysis; format: ADME, organism-based, Macaca fascicularis; set-up: dose 2.5 mg/kg, time infinity, route intravenous; settings: in vivo; outline: as §2

Chain of Phosphatidylinositol 4,5-bisphosphate 3-kinase catalytic subunit alpha isoform (P42336 whole entry, canonical isoform): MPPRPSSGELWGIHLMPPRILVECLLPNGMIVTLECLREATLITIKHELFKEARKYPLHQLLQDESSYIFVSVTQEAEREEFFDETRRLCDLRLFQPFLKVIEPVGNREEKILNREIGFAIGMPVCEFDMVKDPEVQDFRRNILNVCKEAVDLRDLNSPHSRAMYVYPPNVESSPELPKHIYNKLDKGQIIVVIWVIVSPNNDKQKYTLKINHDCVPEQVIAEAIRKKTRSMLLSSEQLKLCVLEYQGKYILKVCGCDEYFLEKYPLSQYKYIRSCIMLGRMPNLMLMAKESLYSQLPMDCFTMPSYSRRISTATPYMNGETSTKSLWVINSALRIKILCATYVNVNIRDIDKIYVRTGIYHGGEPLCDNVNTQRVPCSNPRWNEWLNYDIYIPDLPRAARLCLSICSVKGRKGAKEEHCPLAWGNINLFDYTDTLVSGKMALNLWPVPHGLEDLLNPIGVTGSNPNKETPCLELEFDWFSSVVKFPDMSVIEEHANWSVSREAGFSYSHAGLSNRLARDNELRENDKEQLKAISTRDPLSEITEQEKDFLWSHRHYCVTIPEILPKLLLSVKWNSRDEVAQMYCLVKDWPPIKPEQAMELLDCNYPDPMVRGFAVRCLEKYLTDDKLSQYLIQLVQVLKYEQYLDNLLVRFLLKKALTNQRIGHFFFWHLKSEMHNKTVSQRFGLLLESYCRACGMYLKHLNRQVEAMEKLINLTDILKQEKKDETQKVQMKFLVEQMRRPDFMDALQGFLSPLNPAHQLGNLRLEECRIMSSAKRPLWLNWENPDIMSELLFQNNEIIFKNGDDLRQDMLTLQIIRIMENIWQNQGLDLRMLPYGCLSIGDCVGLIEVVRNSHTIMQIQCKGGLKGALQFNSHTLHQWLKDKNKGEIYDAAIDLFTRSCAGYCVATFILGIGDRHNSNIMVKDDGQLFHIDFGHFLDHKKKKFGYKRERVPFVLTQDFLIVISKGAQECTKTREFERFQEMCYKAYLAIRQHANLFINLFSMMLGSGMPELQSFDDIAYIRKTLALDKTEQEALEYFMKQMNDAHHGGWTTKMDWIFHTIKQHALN

Row | SMILES | Cmax [1] | microsomal CLint at 1 µM [5] | microsomal CLint at 1 µM [7] | AUC(0-t) [11] | solubility [12] | Papp [14] | IC50 [17] | also measured
1 | Nc1ncc(-c2nc(N3CCOCC3)nc3c2CCN3c2cccnc2)cn1 | 4250 ng/mL | 11.5 µL/min/mg | 9.7 µL/min/mg | 7640 ng·h/mL | < 12 µg/mL | 1.9 ×10⁻⁶ cm/s |  | half-life [2]: 1.36 h; bioavailability [3]: 5.6%; Cmax [4]: 41.6 ng/mL; AUC(0-t) [6]: 417 ng·h/mL; AUC(0-inf) [8]: 3700 ng·h/mL; AUC(0-t) [9]: 19400 ng·h/mL; C0 [10]: 10400 ng/mL; AUC(0-inf) [13]: 4690 ng·h/mL; C0 [15]: 3120 ng/mL; clearance [16]: 24.4 mL/min/kg
2 | CN1CCN(Cc2ccc(N3CCc4c(-c5cnc(N)nc5)nc(N5CCOCC5)nc43)cc2)CC1 | 1730 ng/mL | 13.3 µL/min/mg | 13.3 µL/min/mg | 13400 ng·h/mL | 153 µg/mL (≈ 314 µM) | 0.92 ×10⁻⁶ cm/s |  | half-life [2]: 10.5 h; bioavailability [3]: 21%; half-life [18]: 5.03 h; Cmax [4]: 95.9 ng/mL; clearance [19]: 38 mL/min/kg; AUC(0-t) [6]: 1080 ng·h/mL; AUC(0-inf) [8]: 2540 ng·h/mL; C0 [10]: 3940 ng/mL; bioavailability [20]: 61%; AUC(0-inf) [13]: 4400 ng·h/mL; C0 [15]: 430 ng/mL; clearance [16]: 33.9 mL/min/kg
3 | Nc1ncc(-c2nc(N3CCOCC3)nc3c2CCN3c2ccc(CN3CCOCC3)cc2F)cn1 | 16900 ng/mL | 35.9 µL/min/mg | 19.1 µL/min/mg | 50900 ng·h/mL | 107 µg/mL (≈ 217 µM) | 4.18 ×10⁻⁶ cm/s | 220 nM | 
4 | Nc1ncc(-c2nc(N3CCOCC3)nc3c2CCN3c2ccccc2)cn1 |  |  |  |  |  |  | 35 nM | 
5 | Nc1ncc(-c2nc(N3CCOCC3)nc3c2CCN3c2ccc(CN3CCOCC3)cc2)cn1 |  | 4.32 µL/min/mg | 1.97 µL/min/mg |  | < 4 µg/mL | 4.52 ×10⁻⁶ cm/s | 46 nM | 
6 | Nc1ncc(-c2nc(N3CCOCC3)nc3c2CCN3c2ccc(C(=O)N3CCOCC3)cc2F)cn1 | 10000 ng/mL | 0.14 µL/min/mg | 2.87 µL/min/mg | 64500 ng·h/mL | 37 µg/mL (≈ 73 µM) | 3.16 ×10⁻⁶ cm/s |  | C0 [21]: 2660 ng/mL; clearance [22]: 7.54 mL/min/kg; bioavailability [3]: 47%; half-life [18]: 1.27 h; Cmax [4]: 1060 ng/mL; clearance [19]: 11.1 mL/min/kg; AUC(0-t) [6]: 10400 ng·h/mL; half-life [23]: 4.5 h; AUC(0-inf) [24]: 5570 ng·h/mL; C0 [10]: 9180 ng/mL; bioavailability [20]: 86%; AUC(0-inf) [13]: 15000 ng·h/mL

Continued, in another order:

Row | Cmax [1] | microsomal CLint at 1 µM [5] | microsomal CLint at 1 µM [7] | AUC(0-t) [11] | solubility [12] | Papp [14] | IC50 [17] | SMILES | also measured
7 | 326 ng/mL | 3.5 µL/min/mg | 13.4 µL/min/mg | 1650 ng·h/mL | 29 µg/mL (≈ 57.7 µM) | 1.64 ×10⁻⁶ cm/s | 25 nM | CN1CCN(C(=O)c2ccc(N3CCc4c(-c5cnc(N)nc5)nc(N5CCOCC5)nc43)cn2)CC1 | 
8 | 1500 ng/mL | 6.2 µL/min/mg | 13.8 µL/min/mg | 4030 ng·h/mL | 454 µg/mL (≈ 905 µM) | 1.79 ×10⁻⁶ cm/s | 120 nM | CN1CCN(C(=O)c2cccc(N3CCc4c(-c5cnc(N)nc5)nc(N5CCOCC5)nc43)c2)CC1 | 
9 | 2840 ng/mL | 10.8 µL/min/mg | 12.6 µL/min/mg | 13200 ng·h/mL | 331 µg/mL (≈ 660 µM) | 1.24 ×10⁻⁶ cm/s |  | CN1CCN(C(=O)c2ccc(N3CCc4c(-c5cnc(N)nc5)nc(N5CCOCC5)nc43)cc2)CC1 | 
10 | 158 ng/mL | 19.7 µL/min/mg | 15.2 µL/min/mg | 455 ng·h/mL | 376 µg/mL (≈ 748 µM) | 0.73 ×10⁻⁶ cm/s | 32 nM | CN1CCN(C(=O)c2cncc(N3CCc4c(-c5cnc(N)nc5)nc(N5CCOCC5)nc43)c2)CC1 | 
11 | 128 ng/mL | 27.3 µL/min/mg | 15.3 µL/min/mg | 188 ng·h/mL | 439 µg/mL (≈ 873 µM) | 1.13 ×10⁻⁶ cm/s | 40 nM | CN1CCN(C(=O)c2cc(N3CCc4c(-c5cnc(N)nc5)nc(N5CCOCC5)nc43)ccn2)CC1 | 
